Measurements from ChEMBL document CHEMBL5252546, “Salutaxel, a Conjugate of Docetaxel and a Muramyl Dipeptide (MDP) Analogue, Acts as Multifunctional Prodrug That Inhibits Tumor Growth and Metastasis” (J Med Chem, 2018).
Active and inactive are the calls of the source. The calls are words filed in the database; no cut-off is given here.

Tests used:
[1] = Toxicity in BALB/c mouse xenografted with human MDA-MB-231 cells assessed as body weight loss at 5.7 mg/kg,iv administrated once per week for 3 weeks; format: organism-based; conditions: in vivo, 504 h
Method in brief: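 Nude BALB/c nu/nu mice received subcutaneous human tumour cells into the right flank. Dosing started at mean tumour volume of 100–120 mm3, iv once weekly for 3 weeks; the taxane arm was an equimolar control. Body weight and overt side effects were monitored. Mean ± SEM, n = 8.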

4T1 [2] = test: Antitumor activity against mouse 4T1 cells implanted in BALB/c mouse assessed as decrease in spleen MDSC cells at 5.7 mg/kg,iv measured after 28 days (reference value: 38%); format: functional; parameters: scale not given: the % may be the effect or the level left; conditions: time 28 day
Method in brief: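 Splenocytes taken from 4T1 fat-pad tumor-bearing BALB/c mice after 28 days of tumor growth with weekly iv dosing. Cells stained with anti-CD11b PE and anti-Gr-1 FITC, and the Gr-1+CD11b+ percentage scored by flow cytometry. Eight mice per treated group, five naive. Mean ± SEM.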

4T1 [3] = test: Antitumor activity against mouse 4T1 cells implanted in BALB/c mouse assessed as decrease in tumor MMP9 expression level at 5.7 mg/kg,iv administrated once per week for 4 weeks in presence of MDA-205 by western blot assay; format: functional, organism-based
Method in brief: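 Tumour-bearing BALB/c mice (4T1 cells into mammary fat pad) given iv saline vehicle or test agents once weekly for 4 weeks. Tumours excised and probed by western blot for MMP9, MMP2 and NOD1, β-actin as loading control. Bands averaged over five mice per group; representative of two independent experiments.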

[4] = Toxicity in BALB/c mouse injected with mouse 4T1 cells assessed as body weight loss at 5.7 mg/kg,iv in presence of compound 6 administrated once per week for 4 weeks; format: organism-based; conditions: in vivo, 672 h
4T1 [5] = test: Antitumor activity against mouse 4T1 cells implanted in BALB/c mouse assessed as decrease in lung metastasis at 5.7 mg/kg,iv administrated once per week for 4 weeks in presence of compound 5b by H and E staining based assay; format: functional, organism-based
Method in brief: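 BALB/c mice bearing orthotopic mammary fat pad 4T1 tumors, dosed iv weekly for 4 weeks with saline vehicle as control. Lung sections stained with hematoxylin and eosin and examined by light microscopy at 40× for metastasis, inflammatory infiltration and alveolar wall thickening.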

[6] = MRT (0 to infinity) in male rat at 2 mg/kg,iv measured upto 24 hrs; format: ADME, organism-based; conditions: in vivo
[7] = MRT (0 to infinity) in male Beagle dog at 4 mg/kg,iv measured upto 24 hrs; format: ADME, organism-based, Canis lupus familiaris; conditions: in vivo
4T1 [8] = test: Antitumor activity against mouse 4T1 cells xenografted with BALB/c mouse assessed as inhibition of tumor growth at 5 mg/kg,iv administrated once per week for 4 weeks; format: functional; conditions: 4T1, 672 h
Method in brief: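 4T1 cells injected into the mammary fat pad of BALB/c mice; iv saline vehicle or 5, 10 or 20 mg/kg once weekly for 4 weeks; body weight, tumour volume, tumour weight, lung metastatic nodule count and metastasis score recorded; n = 10, mean ± SEM, ANOVA and Student's t test.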

[9] = Stability in mouse plasma assessed as compound remaining at 1 uM incubated for 6 hrs; format: ADME, cell-free
[10] = Clearance in male rat at 4 mg/kg,iv measured upto 24 hrs; format: ADME, organism-based; conditions: in vivo
Method in brief: (§1)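 Rats were given a single iv injection at 2, 4 or 8 mg/kg. Plasma parent drug and released docetaxel were followed over time. Cmax, Tmax, AUC, MRT, t1/2, CL and Vss were reported for males, females and all animals combined.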

[11] = Stability in mouse plasma assessed as compound remaining at 40 uM incubated for 6 hrs; format: ADME, cell-free
[12] = MRT (0 to infinity) in rat at 8 mg/kg,iv measured upto 24 hrs; format: ADME, organism-based; conditions: in vivo
Cytochrome P450 2C19 = Cytochrome P450 2C19 (Homo sapiens, UniProt P33261); test: Inhibition of CYP2C19 in human liver microsomes using probe substrate at 0.1 to 100 uM in presence of NADPH; format: ADME, Microsome; conditions: dose 0.1-100 µM
Cytochrome P450 2C19, sequence (P33261 whole entry): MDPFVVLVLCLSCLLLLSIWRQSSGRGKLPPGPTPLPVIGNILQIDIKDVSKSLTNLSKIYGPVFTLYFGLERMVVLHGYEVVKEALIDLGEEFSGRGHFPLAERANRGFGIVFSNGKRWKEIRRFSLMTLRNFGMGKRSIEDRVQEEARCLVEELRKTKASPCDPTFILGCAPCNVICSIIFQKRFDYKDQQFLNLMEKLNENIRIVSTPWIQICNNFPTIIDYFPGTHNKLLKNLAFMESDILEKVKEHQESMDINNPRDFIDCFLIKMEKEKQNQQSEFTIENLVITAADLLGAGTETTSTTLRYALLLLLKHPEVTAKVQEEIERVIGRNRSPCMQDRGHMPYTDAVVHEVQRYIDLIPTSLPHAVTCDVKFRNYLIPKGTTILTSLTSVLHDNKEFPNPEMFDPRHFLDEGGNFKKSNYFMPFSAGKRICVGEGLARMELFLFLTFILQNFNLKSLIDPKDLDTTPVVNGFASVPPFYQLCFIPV

[13] = Toxicity in Beagle dog assessed as decrease in blood pressure at 1 to 4 mg/kg,iv; format: organism-based, Canis lupus familiaris; conditions: in vivo, dose 1-4 mg/kg
4T1 [14] = test: Antitumor activity against mouse 4T1 cells implanted in BALB/c mouse assessed as decrease in serum IL-6 level at 20 mg/kg,iv administrated once per week for 4 weeks by ELISA; format: functional, organism-based
Method in brief: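 4T1 fat-pad model in BALB/c mice, iv 5–20 mg/kg once weekly for 4 weeks, with vehicle and naive groups; serum MMP9, TIMP-1, IL-6 and S100A9 measured by mouse ELISA kits.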

4T1 [15] = test: Antitumor activity against mouse 4T1 cells implanted in BALB/c mouse assessed as decrease in spleen MMP9 expression level at 5 to 20 mg/kg,iv administrated once per week for 4 weeks by western blot assay; format: functional, organism-based; conditions: dose 5-20 mg/kg
Method in brief: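 4T1 fat-pad model in BALB/c mice, iv once weekly for 4 weeks; MMP9, MMP2 and NOD1 in spleen, lung and tumour by western blot, β-actin loading control; bands averaged over five mice per group, representative of two independent experiments.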

[16] = Prodrug conversion in mouse plasma implanted with mouse 4T1 cells assessed as MRT of docetaxel at 4 mg/kg,iv measured upto 72 hrs; format: ADME, organism-based; conditions: in vivo
[17] = AUC (0-t) in rat at 4 mg/kg,iv measured upto 24 hrs; format: ADME, organism-based; parameters: time < 24 hrs, dose 4 mg/kg, route iv; conditions: in vivo
Method in brief: (§2)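 Single iv dose: rats 2, 4 or 8 mg/kg by intravenous injection; Beagle dogs 1, 2 or 4 mg/kg by intravenous infusion. Plasma concentration–time data were analysed by sex and pooled. Reported parameters: Cmax, Tmax, AUC0−t, AUC0−∞, MRT0−∞, t1/2, CL, Vss, given as mean ± SD.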

[18] = Volume of distribution at steady state in female rat at 2 mg/kg,iv measured upto 24 hrs; format: ADME, organism-based; conditions: in vivo, read-out: Vdss
[19] = AUC (0-infinity) in male rat at 8 mg/kg,iv measured upto 24 hrs; format: ADME, organism-based; parameters: dose 8 mg/kg, time < 24 hrs, route iv; conditions: in vivo; method in brief: as §2
[20] = AUC (0-infinity) in female Beagle dog at 1 mg/kg,iv measured upto 24 hrs; format: ADME, organism-based, Canis lupus familiaris; parameters: dose 1 mg/kg, time < 24 hrs, route iv; conditions: in vivo; method in brief: as §2
[21] = Toxicity in Beagle dog assessed as decrease in body temperature at 1 to 4 mg/kg,iv; format: organism-based, Canis lupus familiaris; conditions: in vivo, dose 1-4 mg/kg
[22] = Toxicity in Beagle dog assessed as effect on respiratory intensity at 1 to 4 mg/kg,iv; format: organism-based, Canis lupus familiaris; conditions: in vivo, dose 1-4 mg/kg
[23] = Drug metabolism in monkey hepatocytes assessed as docetaxel metabolite formation at 20 uM incubated for 180 mins; format: ADME, cell-based, Macaca mulatta, Hepatocyte; conditions: rhesus monkey, 3 h
[24] = Volume of distribution at steady state in rat at 4 mg/kg,iv measured upto 24 hrs; format: ADME, organism-based; conditions: in vivo, read-out: Vdss
Cytochrome P450 2C9 = Cytochrome P450 2C9 (Homo sapiens, UniProt P11712); test: Inhibition of CYP2C9 in human liver microsomes using probe substrate at 0.1 to 100 uM in presence of NADPH; format: ADME, Microsome; conditions: dose 0.1-100 µM
Cytochrome P450 2C9, sequence (P11712 whole entry): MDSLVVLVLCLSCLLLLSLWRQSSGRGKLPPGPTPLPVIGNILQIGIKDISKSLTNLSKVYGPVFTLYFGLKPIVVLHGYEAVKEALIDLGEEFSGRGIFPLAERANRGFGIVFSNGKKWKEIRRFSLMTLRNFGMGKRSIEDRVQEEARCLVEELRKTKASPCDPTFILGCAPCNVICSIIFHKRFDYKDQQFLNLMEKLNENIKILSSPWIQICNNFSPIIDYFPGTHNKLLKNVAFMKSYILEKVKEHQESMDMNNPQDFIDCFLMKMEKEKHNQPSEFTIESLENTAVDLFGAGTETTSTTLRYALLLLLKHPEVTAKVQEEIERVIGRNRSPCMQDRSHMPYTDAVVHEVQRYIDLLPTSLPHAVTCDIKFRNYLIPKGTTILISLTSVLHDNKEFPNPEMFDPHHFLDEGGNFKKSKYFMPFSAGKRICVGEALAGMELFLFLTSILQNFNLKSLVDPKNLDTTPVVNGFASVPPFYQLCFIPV

[25] = Clearance in female rat at 8 mg/kg,iv measured upto 24 hrs; format: ADME, organism-based; conditions: in vivo; method in brief: as §1
[26] = Drug metabolism in human hepatocytes assessed as MDA-205 metabolite formation at 20 uM incubated for 180 mins; format: ADME, cell-based, Hepatocyte; conditions: 3 h
[27] = Cmax in female rat at 2 mg/kg,iv measured upto 24 hrs; format: ADME, organism-based; parameters: time < 24 hrs, dose 2 mg/kg, route iv; conditions: in vivo; method in brief: as §1
MDA-MB-231 = test: Antiproliferative activity against human MDA-MB-231 cells assessed inhibition of cell growth incubated for 72 hrs by SRB assay; format: functional, cell-based; conditions: MDA-MB-231, 72 h
[28] = MRT (0 to infinity) in female Beagle dog at 1 mg/kg,iv measured upto 24 hrs; format: ADME, organism-based, Canis lupus familiaris; conditions: in vivo

With `CC(=O)O[C@@]12CO[C@@H]1C[C@H](O)[C@@]1(C)C(=O)[C@H](O)C3=C(C)[C@@H](OC(=O)[C@H](O)[C@@H](NC(=O)OC(C)(C)C)c4ccccc4)C[C@@](O)([C@@H](OC(=O)c4ccccc4)[C@H]21)C3(C)C` [DOCETAXEL ANHYDROUS] the Activity [1] was “Non-Toxic”, the Activity (4T1 [2]) was 36.4% and the Activity (4T1 [3]) was “inactive”. The Activity [4] was “Non-Toxic” and the Activity (4T1 [5]) was “Active”.

`CC(=O)O[C@@]12CO[C@@H]1C[C@H](O)[C@@]1(C)C(=O)[C@H](O)C3=C(C)[C@@H](OC(=O)[C@H](OC(=O)CCC(=O)NCCCC[C@H](NC(=O)CC[C@@H](NC(=O)[C@H](C)NC(=O)/C=C/c4ccc(F)cc4Cl)C(N)=O)C(=O)O)[C@@H](NC(=O)OC(C)(C)C)c4ccccc4)C[C@@](O)([C@@H](OC(=O)c4ccccc4)[C@H]21)C3(C)C` showed an MRT inf [6] of 13.9 min, an MRT inf [7] of 16.5 min and an inhibition in vivo at 5 mg/kg (4T1 [8]) of 12%. For the same molecule, the Stability [9] was “Stable”, the clearance [10] was 3.28 mL/min/kg and the Stability [11] was “Stable”. The MRT inf [12] was 33.1 min, the “inhibition (INH)” value (Cytochrome P450 2C19) was “Not Active” and the Activity [13] was “Toxic”. The Activity (4T1 [14]) was “Active”, the Activity (4T1 [15]) was “Active” and the MRT [16] was 52.8 min. The AUC(0-t) at 24 h [17] was 16900 ng·h/mL, the Vd [18] was 0.067 L/kg and the AUC(0-inf) [19] was 52800 ng·h/mL. The AUC(0-inf) [20] was 1640 ng·h/mL, the Activity [21] was “Toxic” and the Activity [22] was “Non-Toxic”. For the same molecule, the Drug metabolism [23] was “Metabolite_Detected”, the Vd [24] was 0.076 L/kg and the “inhibition (INH)” value (Cytochrome P450 2C9) was “Not Active”. For the same molecule, the clearance [25] was 3.39 mL/min/kg, the Drug metabolism [26] was “Metabolite_Detected” and the Cmax [27] was 14600 ng/mL. The IC50 (MDA-MB-231) was 16.3 nM and the MRT inf [28] was 18.4 min.
